In the array DNA melting data of Ke et al. (doi:10.1101/2024.01.08.574731):

Key:
[1] = melting temperature; fluorescence melt of hairpins on a sequencing array, two-state fit, raised by 9.35 °C to match UV melts; settings: sodium 0.088 M
Method in brief: (§1)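 In 50 mM Na-HEPES pH 8.0 containing 25 mM NaCl, hairpins from the library on a sequenced MiSeq flow cell were imaged for Cy3 fluorescence at 2.5 °C steps up to 60 °C, with Cy3 and quencher oligos annealed. After normalisation to pre-quench Cy3 and to control constructs, two-state fits with bootstrapping gave melting temperature and folding enthalpy. Four replicates were combined by inverse-variance weighting, and fitted temperatures were shifted up by 9.35 °C to match UV melts.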

[2] = folding enthalpy; higher = less favourable; fluorescence melt of hairpins on a sequencing array, two-state fit; settings: sodium 0.088 M
Method in brief: as §1

| Sequence | Tm [1] [°C] | folding enthalpy [2] [kcal/mol] |
| --- | --- | --- |
| GCCTCTCGAAAGAGGGGC (((.(((....))).))) | 63.2 | -34.1 |
| GCATTGGGAAACTAATGC (((((.(....).))))) | 46.7 | -32.6 |
| GGGCTCGAAAGAGGTCCC ((((((....)))..))) | 48.2 | -17.1 |
| GATCATCAGGATGATC ((((((....)))))) | 50.6 | -36 |
| GCTAGCGGAAACGCCAGC (((.(((....))).))) | 48.4 | -23.6 |
| GCCCGACCGAAAGGTGGC (((..(((....)))))) | 51 | -17.1 |
| GGACAGCGAAAGCTTCC (((.(((....)))))) | 43.5 | -20.9 |
| GAAGACGAAAGTCCTTC ((((((....))).))) | 39.2 | -20.8 |
| GTACCGCGAAAGCGTAC (((.(((....)))))) | 51.1 | -14.1 |
| GAGTGGAAACACTC (((((....))))) | 51 | -29.6 |
| GATCTCGAGCGAGATC ((((((....)))))) | 53.3 | -48.4 |
| GGTTTCGCGAAAGCGACC (((..(((....)))))) | 32.1 | -8.08 |
| GCGAAGCGAAAGCTATGC ((..(((....)))..)) | 40.7 | -7.44 |
| GTCCAGCCGAAAGGCGAC (((..(((....)))))) | 40.6 | -9.75 |
| GTTGTCACGAAAGTGAAC (((..(((....)))))) | 48.1 | -23.7 |
| GAATCGCGAAAGCGTTTC (((.(((....))).))) | 46.2 | -21.9 |
| GGCACAGCGAAAGCTGCC (((..(((....)))))) | 48.3 | -12.3 |
| GTCACACGAAAGTGCGAC (((.(((....))).))) | 55.6 | -35.4 |
| GCATCGCGAAAGCGACGC ((.((((....)))).)) | 63.9 | -21.4 |
| GCCAACCGAAAGGTGGC (((.(((....)))))) | 67.4 | -22.9 |
| GATCGGGGAAACTCGATC (((((.(....).))))) | 51.2 | -33.1 |
| GGGATTCGAAAGAACCCC (((.(((....))).))) | 49.9 | -34 |
| GGTACTGGAAACGGTACC (((((.(....).))))) | 50.4 | -40.9 |

| Sequence | Tm [1] [°C] | folding enthalpy [2] [kcal/mol] |
| --- | --- | --- |
| GGCTCTGGAAACAGGGTC (.(.(((....))).).) | 37.5 | -29.6 |
| GAGGGCGGAAACGTCCTC ((((.((....)).)))) | 59.1 | -47 |
| GGCGACGAAAGTCCTGCC ((((((....)))..))) | 46 | -20.4 |
| GATCCACATGTGGATC ((((((....)))))) | 62.1 | -41 |
| GGCGGGGGAAACCCCACC ((.((((....)))).)) | 56.1 | -27.7 |
| GCGAGGCGAAAGCTGCGC (((..((....))..))) | 65.1 | -29.5 |
| GATCAGGTGGCTGATC ((((((....)))))) | 50.5 | -31.6 |
| GATCTTGAGAAGATC ((((((...)))))) | 39.6 | -19.9 |
| GCCGGCGGAAACGCCGAC (.(((((....))))).) | 59.4 | -10.3 |
| GCGCACGAAAGTGCCCGC ((((((....)))..))) | 47 | -12 |
| GGGGTTCGAAAGAAGCCC (((.(((....))).))) | 66.3 | -41.5 |
| GCGTTGCGAAAGCGATGC ((.(.((....)).).)) | 57.6 | -21.9 |
| GTGGCCGAAAGGCGCAC ((((((....))).))) | 56.3 | -13.9 |
| GATAGCCCGAAAGGGATC (((..(((....)))))) | 32.6 | -8.63 |
| GATACCGAAAGGTGCATC ((((((....)))..))) | 27.4 | -9.69 |
| GGTTCGCGAAAGCGCACC (((.(((....))).))) | 55.4 | -29.5 |
| GAACGTGGAAACGTGTTC ((((..(....)..)))) | 37.5 | -14.9 |
| GCTCGCGAAAGCGCTAGC ((((((....)))..))) | 42.6 | -11.9 |
| GCACTCGAAAGAGGTTGC ((((((....)))..))) | 37.6 | -18.6 |
| GTCTGCGAAAGCATAGAC ((((((....)))..))) | 45.9 | -19.9 |
| GCCATGCGAAAGCCAGGC (((..((....))..))) | 55.4 | -21 |
| GGGGATGGAAACATCCTC (.(((((....))))).) | 52.4 | -24.4 |
| GGCTGCGAAAGCAGAGCC ((((((....)))..))) | 60.1 | -16.3 |

| Sequence | Tm [1] [°C] | folding enthalpy [2] [kcal/mol] |
| --- | --- | --- |
| GCGAGGCGTCGC ((((....)))) | 56.6 | -14.7 |
| GGGGCCGAAAGGCTTCCC ((((((....)))..))) | 46.4 | -13.5 |
| GATCATCCTTATGATC ((((((....)))))) | 46.3 | -37 |
| GCGTGGCGAAAGCAGCGC (((..((....))..))) | 67.9 | -33.8 |
| GTTTATCGAAAGATTAAC (((.(((....))).))) | 33.5 | -28.9 |
| GTGGTCGGAAACGATCGC (.(.(((....))).).) | 46.1 | -22.4 |
| GCTTAGCGAAAGCCAGGC ((.(.((....)).).)) | 34.5 | -12.6 |
| GATCATCCGCATGATC ((((((....)))))) | 47.8 | -35.9 |
| GCATTGCGAAAGCGTTGC (((..((....))..))) | 47.5 | -21.9 |
| GACAGCGAAAGCTAAGTC ((((((....)))..))) | 38.2 | -17.5 |
| GCCCGCGAAAGCGAGGGC ((((((....)))..))) | 68.7 | -28 |
| GTGACCGAAAGGTGTCAC ((((((....)))..))) | 45.8 | -25.4 |
| GAACGCCGAAAGGCCTTC (((.(((....))).))) | 34.5 | -13.1 |
| GCCTCCGAAAGGAGAGGC ((((((....)))..))) | 54.8 | -20.4 |
| GATCGAAAAACGATC ((...........)) | 39.2 | -20.3 |
| GACTACGAAAGTAAGTC ((((((....))).))) | 47.1 | -29.4 |
| GAGGGTGGAAACACCTTC ((.((((....)))).)) | 47 | -15.9 |
| GCCACCGGAAACAGCGGC (((.(.(....).).))) | 32.5 | -16.9 |
| GTCTTCGAAAGAACGGAC ((((((....)))..))) | 30.4 | -14.6 |
| GTCATCGAAAGATCTGAC ((((((....)))..))) | 23.8 | -10.9 |
| GTGGGTGCGAAAGCACAC (((..(((....)))))) | 64.2 | -17.5 |
| GCGATTCTTCGC ((((....)))) | 53.5 | -26.1 |
| GGTGAAGAAATTCACC ((((((....)))))) | 52.6 | -32.5 |

| Sequence | Tm [1] [°C] | folding enthalpy [2] [kcal/mol] |
| --- | --- | --- |
| GGGCCCGGAAACGGGCTC (.(((((....))))).) | 68 | -12.2 |
| GCGATCGGAAACGATCAC (.(((((....))))).) | 46.5 | -14.7 |
| GAACAGCGAAAGCTTTTC (((.(((....))).))) | 37.8 | -19.9 |
| GACGCCGAAAGGCAGGTC ((((((....)))..))) | 52.1 | -16.2 |
| GAACCAGGAAACCGGTTC (((((.(....).))))) | 45.1 | -36.3 |
| GGATGCCGAAAGGCCTCC (((.(((....))).))) | 50.5 | -24.9 |
| GATCAGTCCTCTGATC ((((((....)))))) | 51.1 | -39.7 |
| GAGTTGCCGAAAGGCCTC (((..(((....)))))) | 34.9 | -9.97 |
| GATCACTATGGTGATC ((((((....)))))) | 59 | -41.5 |
| GCAAAGCGAAAGCGTTGC ((((.((....)).)))) | 65 | -26.3 |
| GATCTAAGGATAGATC ((((((....)))))) | 34 | -21.9 |
| GCTGCCGAAAGGCGCAGC ((((((....)))..))) | 51.3 | -13.6 |
| GTCTTGTCGAAAGACGAC (((..(((....)))))) | 50.4 | -18.1 |
| GATCTCCGGGAGATC ((((((...)))))) | 52.8 | -39.7 |
| GGAACTGGAAACAATTCC ((((.((....)).)))) | 28.4 | -13.1 |
| TATCCGAAAGGATA (((((....))))) | 56.5 | -16.6 |
| GTCGGCGAAAGCCATGAC ((((((....)))..))) | 42.4 | -13.9 |
| GATCTCTCACGAGATC ((((((....)))))) | 51.6 | -37.2 |
| GATCCTAGTGAGGATC ((((((....)))))) | 50.9 | -36.2 |
| GTTGGTGGAAACACCAAC (((((((....))))))) | 66.2 | -46.1 |
| GTCACAGGAAACTATGAC ((((.((....)).)))) | 32 | -20.1 |
| GCCTTTTCGAAAGAAGGC (((..(((....)))))) | 42.7 | -30.4 |
| GTAATCGCGAAAGCGTAC (((..(((....)))))) | 26.7 | -6.16 |
